PubChem BioAssay
Several values for one entry are separate records, joined by “and”; a condition that tells them apart may be missing. Identical values can stand only once. Activity calls are given as the source filed them.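 The calls were made as follows, unless noted: active = viability at or below 30% in both replicate assays; inconclusive = viability at or below 30% in just one of the two assays; inactive = the rest.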

Key:
[1] = SK-BR-3 cell growth inhibitors, pilot screen, 24 h, human (AID 572;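 active = viability at or below 10% of carrier control in both of two separate runs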;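 also: compound exposure lasted between 18 and 24 h rather than exactly 24 h; 100% = carrier-treated control wells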); conditions: SK-BR-3 viability, CellTiter-Glo luminescence, at 10 µM, stronger effect = lower value
[2] = HUVEC growth inhibition – cell-based, human, primary screen (AID 575); conditions: HUVEC proliferation, CellTiter-Glo luminescence, 72 h; at 10 µM; stronger effect = lower value;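 also: 100% = median of untreated cell wells with 0.1% DMSO on each plate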
How it was run: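 Test system: primary human umbilical vein endothelial cells. Quantity: 1250 cells/well. Compound: single 10 µM dose, 0.1% DMSO, from 5x medium stock. Timing: 72 h treatment at 37 °C. Detection: ATP-based CellTiter-Glo luminescent read. Benchmarks: vehicle and MePR control wells. Format: 384-well plates coated with collagen.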

[3] = growth inhibitors of H69AR lung tumor, primary screen, human, duplicate replicates (AID 580;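 active = viability at or under a set limit in both replicates, limit being median viability minus 3 SD, cut at about 48% in these data, passing the limit was not always enough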;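 also: 100% = mean luminescence of untreated wells and 0% = no signal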); conditions: H69AR lung tumor cells viability, ATP luminescence, 72 h; at 10 µM; stronger effect = lower value
[4] = reversal of MRP1-mediated doxorubicin resistance, pilot screen, H69AR cells, doxorubicin co-treatment (AID 601;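 active = viability loss from added drug above about 55%, and viability with drug at most 40%, in both replicates, limit read from the data, passing the limit was not always enough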); conditions: CellTiter-Glo, 72 h, at 10 µM; for differential viability (reversal): stronger effect = higher value
[5] = 384-well plate pilot, post-Golgi transport modulator project, inhibition of yeast transport mutant growth (AID 636; in the data active = inhibition above about 31%); conditions: absorbance 615 nm, about 18 h, stronger effect = higher value
[6] = growth suppression of yeast trafficking mutant, preliminary HTS, modulators of trafficking downstream of Golgi apparatus project, 1536-format plate, OD 615 nm (AID 637; in the data active = inhibition above about 30%); conditions: yeast transport mutant growth, absorbance 615 nm, 18 h; stronger effect = higher value
[7] = H69AR cells + 2 uM doxorubicin, measured here: viability with 2 uM doxorubicin, stronger effect = lower value
[8] = H69AR cells, compound alone cytotoxicity

Compound	viability [1]	viability [2]	viability [3]	differential viability (reversal) ([4]; H69AR cells + 2 uM doxorubicin)	viability [4, 7]	viability [4, 8]	inhibition [5]	inhibition [6]
CCOC(=O)C1=C(C)Nc2nc(SCC(=O)OC)nn2C1c1cc(F)cc(F)c1 (centres undefined)	91.5% (inactive)	75.4% (inactive)	92.9% (inactive)	7.16% (inactive)	85.7%	92.9%	-8.24% (inactive)	2.06% (inactive)
Cc1cc2c(c(=O)n1C)C(Cc1ccccc1)C(C#N)=C(N)O2 (centres undefined)	95% (inactive)	109% (inactive)	95.1% (inactive)	9.48% (inactive)	85.6%	95.1%	-5.54% (inactive)	2.55% (inactive)
CCCCCCC(c1c(C)n(C)n(-c2ccccc2)c1=O)c1c(C)n(C)n(-c2ccccc2)c1=O	90% (inactive)	99.9% (inactive)	80.8% (inactive)	2.09% (inactive)	78.7%	80.8%	-3.47% (inactive)	-0.18% (inactive)
Cc1cc(C(=O)Nc2nc3c(s2)CCCC3)cs1	93% (inactive)	67.5% (inactive)	91.9% (inactive)	14% (inactive)	77.8%	91.9%	-0.14% (inactive)	-7.58% (inactive)
CCOc1ccc(S(=O)(=O)N(C)C)cc1-c1nc2c(C(C)(C)C)nn(C)c2c(=O)[nH]1	99% (inactive)	103% (inactive)	78.9% (inactive)	0.77% (inactive)	78.1%	78.9%	-2.03% (inactive)	-3.09% (inactive)
CCCn1cnc2c(cnn2-c2ccc(F)cc2)c1=O	100% (inactive)	90.9% (inactive)	98.8% (inactive)	1.56% (inactive)	97.3%	98.8%	-0.78% (inactive)	0.16% (inactive)
C#CCN(C)Cc1ccccc1	96% (inactive)	94.3% (inactive)	93.8% (inactive)	-6.42% (inactive)	100%	93.8%	0.26% (inactive)	-1.17% (inactive)
CC(=N\O)/C(CN(C)C)=N/O	97% (inactive)	88.7% (inactive)	91.5% (inactive)	-6.4% (inactive)	97.9%	91.5%	-1.78% (inactive)	25.6% (inactive)
CN(C)C(=O)Oc1cccc([N+](C)(C)C)c1	62% (inactive) and 92% (inactive)	97.5% (inactive) and 92% (inactive)	94.7% (inactive) and 120% (inactive)	-1.94% (inactive) and 17.4% (inactive)	96.6% and 103%	94.7% and 120%	-5.06% (inactive) and -2.21% (inactive)	-4% (inactive) and -5.83% (inactive)
CN(C)CCC=C1c2ccccc2CCc2ccccc21	95% (inactive)	60.6% (inactive)	82.3% (inactive)	8.06% (inactive)	74.3%	82.3%	-3.12% (inactive)	-1.67% (inactive)
Cn1nnnc1SCC1=C(C(=O)O)N2C(=O)[C@@H](NC(=O)[C@H](O)c3ccccc3)[C@H]2SC1	132% (inactive)	82.9% (inactive)	99.2% (inactive)	2.56% (inactive)	96.6%	99.2%	-1.3% (inactive)	0.33% (inactive)
Cc1cccc(N(C)C(=S)Oc2ccc3ccccc3c2)c1	89% (inactive)	109% (inactive)	97.1% (inactive)	13% (inactive)	84.1%	97.1%	0.26% (inactive)	1.83% (inactive)
Cc1nn(-c2ccccc2)c2[nH]c(C(F)(F)F)cc(=O)c12	131% (inactive)	95.6% (inactive)	108% (inactive)	-10.8% (inactive)	118%	108%	-5.62% (inactive)	4.36% (inactive)
COC(=O)Nc1sc2c(c1C(N)=O)CCCCCC2	89% (inactive)	105% (inactive)	99.5% (inactive)	19.3% (inactive)	80.2%	99.5%	-1.82% (inactive)	5.25% (inactive)
O=C1c2ccccc2NC2CCCCCN12 (centres undefined)	108% (inactive)	92.9% (inactive)	100% (inactive)	10.3% (inactive)	89.8%	100%	-2.34% (inactive)	1.48% (inactive)
COc1cccc(OCC(=O)Nc2ccccc2C(N)=O)c1	110% (inactive)	99.9% (inactive)	97% (inactive)	13.1% (inactive)	83.9%	97%	-1.51% (inactive)	1.13% (inactive)
O=C(Cc1nc2ccccc2s1)c1ccc(O)cc1O	100% (inactive)	87.3% (inactive)	90.8% (inactive)	4.72% (inactive)	86%	90.8%	-4.53% (inactive)	-0.18% (inactive)
CC1CN(S(=O)(=O)c2ccc(Cl)c(C(F)(F)F)c2)CC(C)O1 (centres undefined)	68% (inactive)	111% (inactive)	100% (inactive)	8.69% (inactive)	91.8%	100%	-9.32% (inactive)	2% (inactive)
